Results from paper PMC4548982 (Chembiochem : a European journal of chemical biology, 2015).
Values after ≈ are worked out from the molar mass of the structure shown. “Also recorded” adds a separate entry of the source.

Tests used:
[1] = system: mutant A1408G E. coli ribosomes; test: EF-G-dependent translocation inhibition; format: biochemical; details: read-out: Translocation inhibition IC50, A1408G
Outline: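 Ribosomes purified from the corresponding Δ7 prrn E. coli strain carrying A1408G. The extent of EF-G-dependent translocation was measured by toeprinting across various concentrations of the test aminoglycoside. IC50 was obtained by fitting the data to the Hill equation.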

E. coli Δ7 prrn WT = test: Growth inhibition of E. coli Δ7 prrn WT; format: cell-based; details: for antibacterial activity in words: E. coli Δ7 prrn WT compared with A1408G and G1491U strains
[2] = system: control (WT) E. coli ribosomes; test: EF-G-dependent translocation inhibition; format: biochemical; details: in vitro, WT (and A1408G) ribosomes
ribosome = details: cited from earlier work
AAC(6′)-Ib′ = test: Relative initial rate of AME reaction, AAC; format: biochemical
E. coli Δ7 prrn A1408G = test: Growth inhibition of E. coli Δ7 prrn A1408G; format: cell-based; details: Escherichia coli
E. coli TolC (O) = test: Antibacterial MIC, E. coli TolC; format: cell-based; details: Escherichia coli
E. coli Δ7 prrn G1491U = test: Growth inhibition of E. coli Δ7 prrn G1491U; format: cell-based; details: Escherichia coli

| SMILES | IC50 [1] | antibacterial activity in words (E. coli Δ7 prrn WT) | inhibition of translocation in words [2] | also measured |
| --- | --- | --- | --- | --- |
| NCC1OC(OC2C(N)CC(N)C(OC3OC(CSc4cccc(F)c4)C(O)C(N)C3O)C2O)C(N)CC1O (stereo not shown) [3y] | 210 µM | – | – | – |
| CCCCCCCCCCCCCCCCSCC1OC(OC2C(N)CC(N)C(OC3OC(CN)C(O)CC3N)C2O)C(O)C(N)C1O (stereo not shown) [3g] | – | indistinguishably strong antibacterial activity | – | – |
| CC(C)(C)c1ccc(SCC2OC(OC3C(N)CC(N)C(OC4OC(CN)C(O)CC4N)C3O)C(O)C(N)C2O)cc1 (stereo not shown) [3s] | – | virtually inactive | – | – |
| CCCCCCCCCCCCCCCCCCSC[C@H]1O[C@H](O[C@@H]2[C@@H](O)[C@H](O[C@H]3O[C@H](CN)[C@@H](O)C[C@H]3N)[C@@H](N)C[C@H]2N)[C@H](O)[C@@H](N)[C@@H]1O [3h] | – | – | failed to inhibit translocation | – |
| CCCCCCCCCCCCSC[C@H]1O[C@H](O[C@@H]2[C@@H](O)[C@H](O[C@H]3O[C@H](CN)[C@@H](O)C[C@H]3N)[C@@H](N)C[C@H]2N)[C@H](O)[C@@H](N)[C@@H]1O [3e] | – | lower activity with little-to-no h44-dependence | fails to inhibit translocation | – |
| CCCCCCCCCCCCCCSC[C@H]1O[C@H](O[C@@H]2[C@@H](O)[C@H](O[C@H]3O[C@H](CN)[C@@H](O)C[C@H]3N)[C@@H](N)C[C@H]2N)[C@H](O)[C@@H](N)[C@@H]1O [3f] | – | indistinguishably strong antibacterial activity | – | inhibition of in vitro translation in words (ribosome): fails to inhibit in vitro translation; relative initial rate, normalized to TOB (AAC(6′)-Ib′): > 200% |
| CCCCCCSCC1OC(OC2C(N)CC(N)C(OC3OC(CN)C(O)CC3N)C2O)C(O)C(N)C1O (stereo not shown) [3b] | – | virtually inactive; also recorded: antibacterial activity is completely lost | – | – |
| CCCCCCCCCCSC[C@H]1O[C@H](O[C@@H]2[C@@H](O)[C@H](O[C@H]3O[C@H](CN)[C@@H](O)C[C@H]3N)[C@@H](N)C[C@H]2N)[C@H](O)[C@@H](N)[C@@H]1O [3d] | – | lower activity with little-to-no h44-dependence | failed to inhibit translocation | – |
| NC[C@H]1O[C@H](O[C@H]2[C@H](O)[C@@H](O[C@H]3O[C@H](CSc4ccccc4F)[C@@H](O)[C@H](N)[C@H]3O)[C@H](N)C[C@@H]2N)[C@H](N)C[C@@H]1O [3x] | 310 µM | – | notably poorer inhibitors of translocation | – |
| NC[C@H]1O[C@H](O[C@H]2[C@H](O)[C@@H](O[C@H]3O[C@H](CO)[C@@H](O)[C@H](N)[C@H]3O)[C@H](N)C[C@@H]2N)[C@H](N)C[C@@H]1O [TOB, tobramycin] | 700 µM | – | – | MIC (E. coli Δ7 prrn A1408G): > 150 µg/mL; MIC (E. coli TolC (O)): > 150 µg/mL; MIC (E. coli Δ7 prrn G1491U): > 150 µg/mL; MIC (E. coli Δ7 prrn WT; Escherichia coli): 18.8 µg/mL (≈ 40.2 µM) |
| CCCCSCC1OC(OC2C(N)CC(N)C(OC3OC(CN)C(O)CC3N)C2O)C(O)C(N)C1O (stereo not shown) [3a] | – | biological activity indistinguishable from TOB | – | – |
| COc1ccccc1SC[C@H]1O[C@H](O[C@@H]2[C@@H](O)[C@H](O[C@H]3O[C@H](CN)[C@@H](O)C[C@H]3N)[C@@H](N)C[C@H]2N)[C@H](O)[C@@H](N)[C@@H]1O [3u] | 620 µM | – | notably poorer inhibitors of translocation | – |
